Test results reported in ChEMBL document CHEMBL4393666, “Synthesis and Anti-HCV Activities of 4'-Fluoro-2'-Substituted Uridine Triphosphates and Nucleotide Prodrugs: Discovery of 4'-Fluoro-2'- C-methyluridine 5'-Phosphoramidate Prodrug (AL-335) for the Treatment of Hepatitis C Infection” (J Med Chem, 2019).

Columns and labels:
[1] = Cytotoxicity against human HuH7 cells infected with HCV con1 subgenomic replicon assessed as reduction in cell viability measured after 3 days by CellTiter-blue cell viability assay; format: cell-based, Huh-7
How it was run: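 Con1 replicon Huh-7 cells treated as for the replicon assay (DMEM, 2% FBS, 0.5% DMSO, no G418, 37°C) for 3 days. Viability by CellTiter-Blue; CC50 by curve fitting.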

Hepatitis C virus = assay: Antiviral activity against HCV con1 subgenomic replicon infected in human HuH7 cells assessed as reduction in viral RNA replication by qRT-PCR analysis; format: functional, organism-based, Hepacivirus hominis; details: isolate Con1, Huh-7
How it was run: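 Con1 subgenomic replicon Huh-7 cells (neomycin selection, kept in DMEM/10% FBS with 0.25 mg/ml G418) treated with compounds in DMEM, 2% FBS, 0.5% DMSO, no G418, at 37°C. Total RNA extracted; HCV RNA copy number by multiplex Taqman QRT-PCR. EC50/EC90 by 4-parameter curve fit; EC50 is the mean of ≥2 independent runs.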

DNA polymerase alpha = molecular target: T1, DNA polymerase alpha (Homo sapiens, UniProt P09884); assay: Inhibition of human DNA polymerase-alpha assessed as reduction in [3H]dTTP incorporation in to activated calf thymus DNA substrate at 100 uM by scintillation counting method relative to control; details: human DNA polymerase-alpha enzyme, probe [3H]dTTP
T1 sequence (P09884 whole entry): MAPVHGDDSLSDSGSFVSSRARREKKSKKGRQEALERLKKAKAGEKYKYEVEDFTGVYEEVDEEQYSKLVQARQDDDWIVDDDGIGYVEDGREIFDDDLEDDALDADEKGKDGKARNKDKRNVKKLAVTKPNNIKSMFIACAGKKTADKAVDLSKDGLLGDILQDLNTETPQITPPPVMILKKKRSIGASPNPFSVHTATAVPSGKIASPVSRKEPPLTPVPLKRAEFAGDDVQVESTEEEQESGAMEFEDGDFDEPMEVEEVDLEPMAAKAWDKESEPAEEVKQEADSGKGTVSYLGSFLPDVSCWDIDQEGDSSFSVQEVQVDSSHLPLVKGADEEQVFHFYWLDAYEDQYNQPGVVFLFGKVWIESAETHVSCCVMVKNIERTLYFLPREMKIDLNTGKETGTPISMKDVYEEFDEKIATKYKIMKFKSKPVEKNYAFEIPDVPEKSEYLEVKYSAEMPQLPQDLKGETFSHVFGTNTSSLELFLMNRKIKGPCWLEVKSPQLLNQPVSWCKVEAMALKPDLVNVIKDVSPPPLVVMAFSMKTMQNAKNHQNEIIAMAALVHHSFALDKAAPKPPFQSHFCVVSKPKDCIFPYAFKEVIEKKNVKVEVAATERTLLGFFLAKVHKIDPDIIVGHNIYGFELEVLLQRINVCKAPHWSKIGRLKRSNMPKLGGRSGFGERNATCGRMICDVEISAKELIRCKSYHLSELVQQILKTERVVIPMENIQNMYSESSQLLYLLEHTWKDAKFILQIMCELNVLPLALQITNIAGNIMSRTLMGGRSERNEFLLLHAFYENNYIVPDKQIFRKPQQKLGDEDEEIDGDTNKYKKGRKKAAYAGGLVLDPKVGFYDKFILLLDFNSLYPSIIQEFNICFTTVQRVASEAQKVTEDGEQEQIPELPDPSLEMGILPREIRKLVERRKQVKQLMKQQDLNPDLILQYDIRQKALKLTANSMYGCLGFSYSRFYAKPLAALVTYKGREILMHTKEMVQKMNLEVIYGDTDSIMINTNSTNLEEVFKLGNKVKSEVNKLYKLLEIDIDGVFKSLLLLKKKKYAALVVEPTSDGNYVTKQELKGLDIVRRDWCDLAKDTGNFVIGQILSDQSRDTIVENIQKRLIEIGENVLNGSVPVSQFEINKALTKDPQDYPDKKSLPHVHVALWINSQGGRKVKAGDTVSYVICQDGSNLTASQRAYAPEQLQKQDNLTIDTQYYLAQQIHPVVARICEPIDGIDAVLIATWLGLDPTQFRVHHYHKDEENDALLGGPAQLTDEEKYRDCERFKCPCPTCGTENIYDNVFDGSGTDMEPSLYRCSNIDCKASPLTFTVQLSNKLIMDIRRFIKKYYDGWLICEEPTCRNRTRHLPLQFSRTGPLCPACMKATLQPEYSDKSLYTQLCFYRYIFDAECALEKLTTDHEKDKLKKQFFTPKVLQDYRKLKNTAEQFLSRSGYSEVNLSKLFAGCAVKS

[2] = molecular target: RNA-directed RNA polymerase (Hepacivirus hominis, UniProt O39930); assay: Inhibition of HCV NS5B RNA-dependent RNA polymerase activity assessed as reduction in radiolabeled-CTP incorporation into RNA using cIRES template measured after 2 hrs by microscintillation counting method
DNA polymerase beta = DNA polymerase beta (Homo sapiens, UniProt P06746); assay: Inhibition of human DNA polymerase-beta assessed as reduction in [3H]dTTP incorporation in to activated calf thymus DNA substrate at 100 uM by scintillation counting method relative to control; details: human DNA polymerase-beta enzyme, probe [3H]dTTP
DNA polymerase gamma = molecular target: T2, DNA polymerase gamma (Homo sapiens, UniProt P54098); assay: Inhibition of human DNA polymerase-gamma assessed as reduction in [3H]dTTP incorporation in to activated calf thymus DNA substrate at 100 uM by scintillation counting method relative to control; details: human DNA polymerase-gamma enzyme, probe [3H]dTTP
T2 sequence (P54098 whole entry): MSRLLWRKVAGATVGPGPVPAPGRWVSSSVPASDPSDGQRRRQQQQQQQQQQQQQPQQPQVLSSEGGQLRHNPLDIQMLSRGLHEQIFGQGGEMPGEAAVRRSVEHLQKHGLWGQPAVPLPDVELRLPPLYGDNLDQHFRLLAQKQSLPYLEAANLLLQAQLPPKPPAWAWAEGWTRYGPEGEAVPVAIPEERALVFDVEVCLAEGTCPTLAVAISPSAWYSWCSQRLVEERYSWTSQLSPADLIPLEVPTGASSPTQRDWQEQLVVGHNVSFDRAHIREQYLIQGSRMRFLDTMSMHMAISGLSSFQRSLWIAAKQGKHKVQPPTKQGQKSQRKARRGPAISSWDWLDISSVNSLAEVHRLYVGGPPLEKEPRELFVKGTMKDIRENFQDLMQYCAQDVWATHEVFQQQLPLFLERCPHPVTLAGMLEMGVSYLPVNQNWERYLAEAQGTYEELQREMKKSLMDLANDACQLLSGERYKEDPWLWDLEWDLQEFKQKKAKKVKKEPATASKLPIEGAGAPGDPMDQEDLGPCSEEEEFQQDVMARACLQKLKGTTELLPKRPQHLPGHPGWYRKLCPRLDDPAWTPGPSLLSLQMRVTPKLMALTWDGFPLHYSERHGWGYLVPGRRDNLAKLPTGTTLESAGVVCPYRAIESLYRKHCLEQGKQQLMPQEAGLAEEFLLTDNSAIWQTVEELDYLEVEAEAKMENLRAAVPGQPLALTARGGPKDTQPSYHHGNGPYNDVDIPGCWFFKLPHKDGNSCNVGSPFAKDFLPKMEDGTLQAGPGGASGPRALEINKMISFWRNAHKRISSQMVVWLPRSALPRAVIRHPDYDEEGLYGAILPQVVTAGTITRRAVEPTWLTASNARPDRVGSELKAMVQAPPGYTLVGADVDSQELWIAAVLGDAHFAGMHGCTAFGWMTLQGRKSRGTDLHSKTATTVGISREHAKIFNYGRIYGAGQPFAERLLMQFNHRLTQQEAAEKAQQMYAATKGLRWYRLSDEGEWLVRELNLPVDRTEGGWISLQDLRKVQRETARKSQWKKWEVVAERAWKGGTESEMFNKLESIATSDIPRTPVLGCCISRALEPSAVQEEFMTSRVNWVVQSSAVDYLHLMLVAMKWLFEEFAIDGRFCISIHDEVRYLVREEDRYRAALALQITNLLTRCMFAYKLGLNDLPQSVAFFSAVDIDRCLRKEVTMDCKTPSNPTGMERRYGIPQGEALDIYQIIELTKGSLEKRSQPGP

[3] = Inhibition of RNA polymerase 2 in human HeLa cell nuclear extract assessed as reduction in RNA transcription by PAGE analysis; format: cell-based
How it was run: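 In vitro transcription by RNA polymerase II in HeLa cell nuclear extract; RNA products resolved on 6% TBE-urea polyacrylamide gels.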

Sequence of RNA-directed RNA polymerase (O39930 whole entry): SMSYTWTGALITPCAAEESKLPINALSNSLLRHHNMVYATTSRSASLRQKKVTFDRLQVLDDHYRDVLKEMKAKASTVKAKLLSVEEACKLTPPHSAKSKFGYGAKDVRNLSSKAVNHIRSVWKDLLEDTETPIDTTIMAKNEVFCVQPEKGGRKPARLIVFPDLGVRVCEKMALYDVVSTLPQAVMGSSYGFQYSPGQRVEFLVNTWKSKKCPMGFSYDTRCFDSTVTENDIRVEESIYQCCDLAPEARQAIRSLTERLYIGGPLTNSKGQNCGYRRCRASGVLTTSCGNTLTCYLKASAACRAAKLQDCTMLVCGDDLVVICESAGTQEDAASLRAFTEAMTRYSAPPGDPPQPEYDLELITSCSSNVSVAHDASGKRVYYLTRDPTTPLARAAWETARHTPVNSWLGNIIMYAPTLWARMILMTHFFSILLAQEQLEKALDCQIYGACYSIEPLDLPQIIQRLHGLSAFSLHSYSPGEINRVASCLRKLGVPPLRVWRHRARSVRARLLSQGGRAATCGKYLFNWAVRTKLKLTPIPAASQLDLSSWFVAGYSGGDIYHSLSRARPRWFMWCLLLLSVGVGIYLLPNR

EC50 (Hepatitis C virus) [µM]	IC50 [2] [µM]	Structure (SMILES)	CC50 at 72 h [1] [µM]	also measured
43		CC[C@]1(O)[C@H](n2ccc(=O)[nH]c2=O)O[C@](F)(COP(=O)(N[C@@H](C)C(=O)OC(C)C)Oc2ccccc2)[C@H]1O (stereo partly specified)	> 100	
0.08		CC(C)OC(=O)[C@H](C)NP(=O)(OC[C@@]1(F)O[C@@H](n2ccc(=O)[nH]c2=O)[C@](C)(O)[C@@H]1O)Oc1ccc(Cl)cc1 (stereo partly specified)	> 100	
0.07		C#C[C@]1(O)[C@H](n2ccc(=O)[nH]c2=O)O[C@](F)(COP(=O)(N[C@@H](C)C(=O)OC2CCCCC2)Oc2ccccc2)[C@H]1O (stereo partly specified)	> 100	
	0.039	C#C[C@]1(O)[C@H](n2ccc(=O)[nH]c2=O)O[C@](F)(COP(=O)(O)OP(=O)(O)OP(=O)(O)O)[C@H]1O		
	0.34	C#C[C@]1(F)[C@H](n2ccc(=O)[nH]c2=O)O[C@](F)(COP(=O)(O)OP(=O)(O)OP(=O)(O)O)[C@H]1O		
7.5		CCOC(=O)[C@H](C)NP(=O)(N[C@@H](C)C(=O)OCC)OC[C@@]1(F)O[C@@H](n2ccc(=O)[nH]c2=O)[C@](C)(O)[C@@H]1O	> 100	
	0.15	O=c1ccn([C@@H]2O[C@](F)(COP(=O)(O)OP(=O)(O)OP(=O)(O)O)[C@@H](O)[C@]2(O)CF)c(=O)[nH]1		
0.04		C[C@H](NP(=O)(OC[C@@]1(F)O[C@@H](n2ccc(=O)[nH]c2=O)[C@](C)(O)[C@@H]1O)Oc1ccccc1)C(=O)OC1CCCCC1 (stereo partly specified)	84	
6.6		CC(C)OC(=O)[C@H](C)NP(=O)(N[C@@H](C)C(=O)OC(C)C)OC[C@@]1(F)O[C@@H](n2ccc(=O)[nH]c2=O)[C@](C)(O)[C@@H]1O	> 100	
0.045		CC(C)OC(=O)[C@H](C)NP(=O)(OC[C@@]1(F)O[C@@H](n2ccc(=O)[nH]c2=O)[C@@](F)(Cl)[C@@H]1O)Oc1ccccc1 (stereo partly specified)	> 100	
0.02		CC(C)OC(=O)[C@H](C)NP(=O)(OC[C@@]1(F)O[C@@H](n2ccc(=O)[nH]c2=O)[C@](C)(O)[C@@H]1O)Oc1cccc2ccccc12 (stereo partly specified)	> 85	
	6.4	C=C[C@]1(O)[C@H](n2ccc(=O)[nH]c2=O)O[C@](F)(COP(=O)(O)OP(=O)(O)OP(=O)(O)O)[C@H]1O		
	84	CC[C@]1(O)[C@H](n2ccc(=O)[nH]c2=O)O[C@](F)(COP(=O)(O)OP(=O)(O)OP(=O)(O)O)[C@H]1O		

The next lines start with the compound.

Structure (SMILES)	EC50 (Hepatitis C virus) [µM]	IC50 [2] [µM]	CC50 at 72 h [1] [µM]	also measured
CC(C)OC(=O)[C@H](C)NP(=O)(OC[C@@]1(F)O[C@@H](n2ccc(=O)[nH]c2=O)[C@](C)(F)[C@@H]1O)Oc1ccccc1 (stereo partly specified)	0.31		> 100	
CC(C)OC(=O)[C@H](C)NP(=O)(OC[C@H]1O[C@@H](n2ccc(=O)[nH]c2=O)[C@](C)(Cl)[C@@H]1O)Oc1ccccc1 (stereo partly specified)	0.12		> 100	
O=c1ccn([C@@H]2O[C@](F)(COP(=O)(O)OP(=O)(O)OP(=O)(O)O)[C@@H](O)[C@]2(F)Cl)c(=O)[nH]1		0.19		inhibition at 100 µM (DNA polymerase alpha): 75.8%; inhibition at 100 µM (DNA polymerase beta): 18.1%; inhibition at 100 µM (DNA polymerase gamma): 7.9%
C#C[C@@]1(F)[C@H](O)[C@@H](COP(=O)(O)OP(=O)(O)OP(=O)(O)O)O[C@H]1n1ccc(=O)[nH]c1=O		0.33		
O=c1ccn([C@@H]2O[C@H](COP(=O)(O)OP(=O)(O)OP(=O)(O)O)[C@@H](O)[C@]2(O)CF)c(=O)[nH]1		0.28		
C[C@H](NP(=O)(OC[C@@]1(F)O[C@@H](n2ccc(=O)[nH]c2=O)[C@](C)(O)[C@@H]1O)Oc1ccccc1)C(=O)OCC(C)(C)C (stereo partly specified)	0.04		> 100	
C#C[C@@]1(O)[C@H](O)[C@@H](COP(=O)(O)OP(=O)(O)OP(=O)(O)O)O[C@H]1n1ccc(=O)[nH]c1=O		0.027		
C=C[C@]1(O)[C@H](n2ccc(=O)[nH]c2=O)O[C@](F)(COP(=O)(N[C@@H](C)C(=O)OC(C)C)Oc2ccccc2)[C@H]1O (stereo partly specified)	8.3		> 100	
CC(C)OC(=O)[C@H](C)N[P@@](=O)(OC[C@@]1(F)O[C@@H](n2ccc(=O)[nH]c2=O)[C@](C)(O)[C@@H]1O)Oc1ccccc1	0.94		> 100	
CC(C)OC(=O)[C@H](C)NP(=O)(OC[C@H]1O[C@@H](n2ccc(=O)[nH]c2=O)[C@](C)(F)[C@@H]1O)Oc1ccccc1 (stereo partly specified)	0.22		> 100	
C[C@@]1(F)[C@H](O)[C@@H](COP(=O)(O)OP(=O)(O)OP(=O)(O)O)O[C@H]1n1ccc(=O)[nH]c1=O [GS-461203]				inhibition at 100 µM (DNA polymerase alpha): 58.2%; IC50 [3]: > 100 µM; inhibition at 100 µM (DNA polymerase beta): 14%; inhibition at 100 µM (DNA polymerase gamma): 9.2%
CC(C)OC(=O)[C@H](C)NP(=O)(OC[C@@]1(F)O[C@@H](n2ccc(=O)[nH]c2=O)[C@](C)(Cl)[C@@H]1O)Oc1ccccc1 (stereo partly specified)	0.1		> 100	
